According to ChEMBL document CHEMBL4346654 (Eur J Med Chem, 2019):
Converted amounts (≈) assume the structure as drawn.

Columns and labels:
Assay type in all cases: functional
[1] = system: Staphylococcus aureus; experiment: Antibacterial activity against MLS-resistant Staphylococcus aureus PU 32 expressing inducible ermA gene assessed as reduction in microbial growth by CLSI based two-fold broth dilution method
[2] = system: Streptococcus pneumoniae; experiment: Antibacterial activity against erythromycin-susceptible Streptococcus pneumoniae ATCC49619 assessed as reduction in microbial growth by CLSI based two-fold broth dilution method
[3] = system: Streptococcus pneumoniae; experiment: Bactericidal activity against erythromycin-susceptible Streptococcus pneumoniae ATCC49619 pretreated followed by subculture in absence of compound measured after 24 hrs
Summary of the method: (§1)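 Isolates were identified by 16S rDNA sequencing. MIC was determined by CLSI-recommended two-fold broth dilution. For MBC, samples from 1–8 fold MIC were transferred to culture medium and subcultured for 24 h without antibiotic.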

[4] = system: Haemophilus influenzae; experiment: Antibacterial activity against azithromycin-susceptible Haemophilus influenzae ATCC 49247 assessed as reduction in microbial growth by CLSI based two-fold broth dilution method
[5] = system: Streptococcus pneumoniae; experiment: Selectivity ratio of MBC to MIC for erythromycin-susceptible Streptococcus pneumoniae ATCC49619; summary of the method: as §1
[6] = system: Streptococcus pneumoniae; experiment: Antibacterial activity against Streptococcus pneumoniae 07P390 expressing constitutive ermB gene assessed as reduction in microbial growth by CLSI based two-fold broth dilution method
[7] = system: Streptococcus pneumoniae; experiment: Antibacterial activity against penicillin-susceptible Streptococcus pneumoniae PU 09 expressing mef gene assessed as reduction in microbial growth by CLSI based two-fold broth dilution method
[8] = system: Streptococcus pneumoniae; experiment: Bactericidal activity against penicillin-susceptible Streptococcus pneumoniae PU 09 expressing mef gene pretreated followed by subculture in absence of compound measured after 24 hrs; summary of the method: as §1
[9] = system: Streptococcus pneumoniae; experiment: Selectivity ratio of MBC to MIC for penicillin-susceptible Streptococcus pneumoniae PU 09 expressing mef gene; summary of the method: as §1
[10] = system: Haemophilus influenzae; experiment: Bactericidal activity against azithromycin-susceptible Haemophilus influenzae ATCC 49247 pretreated followed by subculture in absence of compound measured after 24 hrs; summary of the method: as §1
[11] = system: Haemophilus influenzae; experiment: Selectivity ratio of MBC to MIC for azithromycin-susceptible Haemophilus influenzae ATCC 49247; summary of the method: as §1
[12] = system: Streptococcus pyogenes; experiment: Antibacterial activity against MLS-resistant Streptococcus pyogenes 01-968 expressing inducible ermB gene assessed as reduction in microbial growth by CLSI based two-fold broth dilution method
[13] = system: Streptococcus pyogenes; experiment: Bactericidal activity against MLS-resistant Streptococcus pyogenes 01-968 expressing inducible ermB gene pretreated followed by subculture in absence of compound measured after 24 hrs
Summary of the method: (§2)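 MBC assay. Following MIC determination by CLSI standard two-fold broth dilution, samples at 1–8 fold MIC were transferred to fresh culture medium. They were subcultured for 24 h without antibiotic. Isolates were identified by 16S rDNA sequencing. S. aureus ATCC 29213 was used as a control strain.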

[14] = system: Streptococcus pyogenes; experiment: Selectivity ratio of MBC to MIC for MLS-resistant Streptococcus pyogenes 01-968 expressing inducible ermB gene
Summary of the method: (§3)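 MBC/MIC ratio. MIC was measured by CLSI standard two-fold broth dilution. MBC was measured by transferring samples at 1–8 fold MIC to culture medium and subculturing for 24 h without antibiotic. Isolates were identified by 16S rDNA sequencing.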

[15] = system: Staphylococcus aureus; experiment: Bactericidal activity against MLS/methicillin-resistant Staphylococcus aureus PU 32 expressing inducible ermA gene pretreated followed by subculture in absence of compound measured after 24 hrs; summary of the method: as §2
[16] = system: Staphylococcus aureus; experiment: Selectivity ratio of MBC to MIC for MLS/methicillin-resistant Staphylococcus aureus PU 32 expressing inducible ermA gene; summary of the method: as §3
[17] = system: Staphylococcus aureus; experiment: Antibacterial activity against MLS-resistant Staphylococcus aureus PU 20 expressing constitutive ermC gene assessed as reduction in microbial growth by CLSI based two-fold broth dilution method
[18] = system: Staphylococcus aureus; experiment: Bactericidal activity against MLS-resistant Staphylococcus aureus PU 20 expressing constitutive ermC gene pretreated followed by subculture in absence of compound measured after 24 hrs; summary of the method: as §2
[19] = system: Streptococcus pneumoniae; experiment: Bactericidal activity against Streptococcus pneumoniae 07P390 expressing constitutive ermB gene pretreated followed by subculture in absence of compound measured after 24 hrs; summary of the method: as §1

SMILES	MIC [1] [µg/mL]	MIC [2] [µg/mL]	MBC [3] [µg/mL]	MIC [4] [µg/mL]	Selectivity ratio [5]	MIC [6] [µg/mL]	MIC [7] [µg/mL]	MBC [8] [µg/mL]	Selectivity ratio [9]	MBC [10] [µg/mL]	Selectivity ratio [11]	MIC [12] [µg/mL]	MBC [13] [µg/mL]	Selectivity ratio [14]	MBC [15] [µg/mL]	Selectivity ratio [16]	MIC [17] [µg/mL]	MBC [18] [µg/mL]	MBC [19] [µg/mL]
CC[C@H]1OC(=O)[C@@](C)(F)C(=O)[C@H](C)[C@@H](O[C@@H]2O[C@H](C)C[C@H](N(C)C)[C@H]2O)[C@](C)(OC)C[C@@H](C)/C(=N\OCC#Cc2cncc(C#N)c2)[C@H](C)[C@H]2OC(=O)O[C@@]21C	0.5	0.125	0.125 (≈ 0.159 µM)	8	1	> 32	1	2 (≈ 2.54 µM)	2	16 (≈ 20.3 µM)	2	0.25	> 2	>8	> 4	>8	128	> 256	
CC[C@H]1OC(=O)[C@@](C)(F)C(=O)[C@H](C)[C@@H](O[C@@H]2O[C@H](C)C[C@H](N(C)C)[C@H]2O)[C@](C)(OC)C[C@@H](C)/C(=N\OCC#Cc2cncc(NC(C)=O)c2)[C@H](C)[C@H]2OC(=O)O[C@@]21C	1	0.062	0.25 (≈ 0.305 µM)	8	4	> 32	4	4 (≈ 4.88 µM)	1	16 (≈ 19.5 µM)	2	0.125	> 1	>8	> 8	>8	> 256		
CC[C@H]1OC(=O)[C@@](C)(F)C(=O)[C@H](C)[C@@H](O[C@@H]2O[C@H](C)C[C@H](N(C)C)[C@H]2O)[C@](C)(OC)C[C@@H](C)/C(=N\OCC#Cc2cnc(N)c3ccccc23)[C@H](C)[C@H]2OC(=O)O[C@@]21C	8	2	4 (≈ 4.84 µM)	64	2	> 32	16	16 (≈ 19.3 µM)	1	64 (≈ 77.4 µM)	1	1	8 (≈ 9.67 µM)	8	32 (≈ 38.7 µM)	4	128	> 128	
CC[C@H]1OC(=O)[C@H](C)[C@@H](O[C@H]2C[C@@](C)(OC)[C@@H](O)[C@H](C)O2)[C@H](C)[C@@H](O[C@@H]2O[C@H](C)C[C@H](N(C)C)[C@H]2O)[C@](C)(OC)C[C@@H](C)C(=O)[C@H](C)[C@@H](O)[C@]1(C)O [CLARITHROMYCIN]	32	0.062	0.25 (≈ 0.334 µM)	4	4	> 32	4	32 (≈ 42.8 µM)	8	8 (≈ 10.7 µM)	2	8	> 64	>8	> 256	>8	> 256		
CC[C@H]1OC(=O)[C@@](C)(F)C(=O)[C@H](C)[C@@H](O[C@@H]2O[C@H](C)C[C@H](N(C)C)[C@H]2O)[C@](C)(OC)C[C@@H](C)/C(=N\OCC#Cc2cncc(C(N)=O)c2)[C@H](C)[C@H]2OC(=O)O[C@@]21C	1	0.25	1 (≈ 1.24 µM)	16	4	> 32	2	2 (≈ 2.48 µM)	1	32 (≈ 39.8 µM)	2	0.125	> 1	>8	> 8	>8	> 256		
CC[C@H]1OC(=O)[C@@](C)(F)C(=O)[C@H](C)[C@@H](O[C@@H]2O[C@H](C)C[C@H](N(C)C)[C@H]2O)[C@](C)(OC)C[C@@H](C)/C(=N\OC/C=C/c2ccc3ncc(C(=O)O)cc3c2)[C@H](C)[C@H]2OC(=O)O[C@@]21C	4	1	2 (≈ 2.33 µM)	32	2	32	16	32 (≈ 37.3 µM)	2	64 (≈ 74.6 µM)	2	0.062	> 0.5	>8	> 32	>8	> 256		> 32
CC[C@H]1OC(=O)[C@@](C)(F)C(=O)[C@H](C)[C@@H](O[C@@H]2O[C@H](C)C[C@H](N(C)C)[C@H]2O)[C@](C)(OC)C[C@@H](C)/C(=N\OC/C=C/c2cncc(C(=O)O)c2)[C@H](C)[C@H]2OC(=O)O[C@@]21C	8	0.25	0.5 (≈ 0.619 µM)	32	2	> 32	8	16 (≈ 19.8 µM)	2	32 (≈ 39.6 µM)	1	0.5	> 4	>8	> 64	>8	> 256		
CC[C@H]1OC(=O)[C@@](C)(F)C(=O)[C@H](C)[C@@H](O[C@@H]2O[C@H](C)C[C@H](N(C)C)[C@H]2O)[C@](C)(OC)C[C@@H](C)/C(=N\OCC#Cc2cncc(N)c2)[C@H](C)[C@H]2OC(=O)O[C@@]21C	0.5	0.25	0.5 (≈ 0.644 µM)	16	2	> 32	4	4 (≈ 5.15 µM)	1	32 (≈ 41.2 µM)	2	0.062	> 0.5	>8	> 4	>8	> 256		
